For 19 compounds, inhibition of growth results are on record in ChEMBL document CHEMBL3046311, “Synthesis and antifungal activities of alkyl N-(1,2,3-thiadiazole-4-carbonyl) carbamates and S-alkyl N-(1,2,3-thiadiazole-4-carbonyl) carbamothioates” (2005).

Each structure is given as a SMILES string.

Holding throughout (assay type): functional
Settings in all cases: read-out: GI

Experiment [1] relates to Fusarium graminearum. The experiment can be described thus: Fungistatic activity against Fusarium graminearum assessed as inhibition of mycelial growth measured at 50 ug/mL at 28 degC after 72 hr relative to control. The method, boiled down:
(§1)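 Poisoned-food plate assay with Gibberella zeae. Compound in acetone (500 or 50 µg/mL stocks) is mixed 1:9 with molten potato dextrose agar at 50 °C and poured. Once set, plates are inoculated with a 4 mm mycelium disk, inverted, and held 72 h at 28 °C. Water is the negative control, run in triplicate. Colony radius is measured, and inhibition = (C−T)/C × 100%.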

In experiment [2] the test system is Fusarium graminearum. The experiment can be described thus: Fungistatic activity against Fusarium graminearum assessed as inhibition of mycelial growth measured at 5 ug/mL at 28 degC after 72 hr relative to control. A digest of the protocol: as §1
The test system of experiment [3] is Alternaria kikuchiana. The experiment can be described thus: Fungistatic activity against Alternaria kikuchiana assessed as inhibition of mycelial growth measured at 5 ug/mL at 28 degC after 72 hr relative to control. The method, boiled down: (§2)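 Compounds in acetone at stock levels of 500 and 50 µg/mL; 1 mL of stock mixed into 9 mL thawed potato dextrose agar at 50 °C and poured. Solidified plates were inoculated with a 4 mm mycelial disk, inverted, and held at 28 °C for 72 h. Water served as negative control, in triplicate. Inhibition was calculated as (C−T)/C × 100% from colony radii.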

The subject of experiment [4] is Alternaria kikuchiana. The experiment can be described thus: Fungistatic activity against Alternaria kikuchiana assessed as inhibition of mycelial growth measured at 50 ug/mL at 28 degC after 72 hr relative to control. A digest of the protocol: as §2

For `CCCCCCCCCCOC(=O)NC(=O)c1csnn1`, the results for the inhibition of growth at 50 µg/mL in the experiment on Fusarium graminearum [1] and in the experiment on Alternaria kikuchiana [4] were 75% and 54%, respectively. The inhibition of growth at 5 µg/mL in the experiment with Fusarium graminearum [2] came to 42%; with Alternaria kikuchiana [3] it was 54%.
On to `O=C(NC(=O)c1csnn1)OC1CCCCC1`, for which the inhibition of growth at 50 µg/mL in the experiment with Fusarium graminearum [1] is 17%; with Alternaria kikuchiana [4], 59%. The inhibition of growth at 5 µg/mL in the experiment with Fusarium graminearum [2] worked out at 0%; with Alternaria kikuchiana [3], 32%.
In the same order, the values of `CCCCCCCCSC(=O)NC(=O)c1csnn1` are 31%, 18%, 10% and 0%.
As for `O=C(NC(=O)c1csnn1)OCCCCCCCCCCCCBr`, the inhibition of growth at 50 µg/mL was determined as 21% with Fusarium graminearum [1] and 36% with Alternaria kikuchiana [4]. The figures for the inhibition of growth at 5 µg/mL with Fusarium graminearum [2] and in the experiment with Alternaria kikuchiana [3] were 6% and 13%, respectively.
The corresponding values for `CCCCCCCCCCCOC(=O)NC(=O)c1csnn1` are 78%, 40%, 59% and 10%.
In the same order, the values of `CCCCCCOC(=O)NC(=O)c1csnn1` are 92%, 90.7%, 23% and 54%.
The corresponding values for `CCCCCCSC(=O)NC(=O)c1csnn1` are 75%, 27%, 25% and 4%.
With `CC(C)CCOC(=O)NC(=O)c1csnn1`, the values for the inhibition of growth at 50 µg/mL in the experiment on Fusarium graminearum [1] and in the experiment on Alternaria kikuchiana [4] were 100% and 50%, respectively. Besides, the inhibition of growth at 5 µg/mL turned out to be 15% in the experiment on Fusarium graminearum [2] and 25% in the experiment on Alternaria kikuchiana [3].
For `O=C(NC(=O)c1csnn1)OCCCCCCCCCCBr`, the inhibition of growth at 50 µg/mL with Fusarium graminearum [1] came to 42%; in the experiment on Alternaria kikuchiana [4] it was 41%. For the same compound, the inhibition of growth at 5 µg/mL is 25% in the experiment on Fusarium graminearum [2] and 0% with Alternaria kikuchiana [3].
In the same order, the values of `CCCCCCCCCOC(=O)NC(=O)c1csnn1` are 60%, 50%, 23% and 27%.
For the compound `CCCCCCCOC(=O)NC(=O)c1csnn1`, the inhibition of growth at 50 µg/mL in the experiment with Fusarium graminearum [1] is 92%; with Alternaria kikuchiana [4], 50%. The inhibition of growth at 5 µg/mL amounted to 78% in the experiment on Fusarium graminearum [2] and 20% in the experiment on Alternaria kikuchiana [3].
The corresponding values for `CCCCCCCSC(=O)NC(=O)c1csnn1` are 35%, 32%, 12% and 4%.
In the same order, the values of `CCCCSC(=O)NC(=O)c1csnn1` are 10%, 36%, 0% and 32%.
Consider `CCCCCOC(=O)NC(=O)c1csnn1`, for which the figures for the inhibition of growth at 50 µg/mL with Fusarium graminearum [1] and with Alternaria kikuchiana [4] were 42% and 45%, respectively. For the same compound, the inhibition of growth at 5 µg/mL in the experiment on Fusarium graminearum [2] amounted to 4%; with Alternaria kikuchiana [3], 36%.
In the same order, the values of `CCCCCCCCCCCCCCOC(=O)NC(=O)c1csnn1` are 100%, 50%, 0% and 15%.
In the same order, the values of `CCCSC(=O)NC(=O)c1csnn1` are 54%, 36%, 27% and 9%.
The corresponding values for `CCCCCCCCOC(=O)NC(=O)c1csnn1` are 81%, 50%, 63% and 20%.
Take `CCCCCCCCCCCCCCCCOC(=O)NC(=O)c1csnn1`: the inhibition of growth at 50 µg/mL came to 67% in the experiment on Fusarium graminearum [1] and 27% with Alternaria kikuchiana [4]. The results for the inhibition of growth at 5 µg/mL with Fusarium graminearum [2] and in the experiment with Alternaria kikuchiana [3] were 0% and 14%, respectively.
For the compound `CCCCOC(=O)NC(=O)c1csnn1`, the values for the inhibition of growth at 50 µg/mL in the experiment with Fusarium graminearum [1] and with Alternaria kikuchiana [4] were 11% and 50%, respectively. Besides, the values for the inhibition of growth at 5 µg/mL in the experiment with Fusarium graminearum [2] and in the experiment on Alternaria kikuchiana [3] were 6% and 23%, respectively.
